From ChEMBL document CHEMBL3763145, “Niizalactams A-C, Multicyclic Macrolactams Isolated from Combined Culture of Streptomyces with Mycolic Acid-Containing Bacterium” (J Nat Prod, 2015)
The source made the active and inactive calls.

Experiments:
Candida albicans = test: Antimicrobial activity against Candida albicans at 1.25 to 10 ug/disc after 1 to 2 days by disc diffusion method; assay type: functional, organism-based
Summary of the method: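 Candida albicans precultured in LB broth; 1 mL broth seeded directly into 20 mL agar of 4.0% glucose, 1.0% peptone, pH 5.7. 6 mm paper disks at 10, 5, 2.5, 1.25 μg/disk; plates held at 37 °C for 1 to 2 days and scored for inhibition rings.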

Bacillus subtilis = test: Antimicrobial activity against Bacillus subtilis at 1.25 to 10 ug/disc after 1 to 2 days by disc diffusion method; assay type: functional, organism-based
Summary of the method: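 Bacillus subtilis precultured in LB broth; 1 mL broth added directly to 20 mL LB agar. Paper disks (6 mm) loaded at 10, 5, 2.5 and 1.25 μg/disk placed on plates; incubation at 37 °C for 1 to 2 days; read-out was presence of inhibition rings around disks.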

Saccharomyces cerevisiae = test: Antimicrobial activity against Saccharomyces cerevisiae at 1.25 to 10 ug/disc after 1 to 2 days by disc diffusion method; assay type: functional, organism-based
Summary of the method: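 Saccharomyces cerevisiae precultured in LB broth; 1 mL added to 20 mL agar (5.0% glucose, 0.5% peptone, 0.2% yeast extract, 0.4% K2HPO4, 0.2% KH2PO4, 0.02% MgSO4·7H2O, pH 5.6). Disks (6 mm) at 10, 5, 2.5, 1.25 μg/disk; 37 °C, 1 to 2 days; inhibition rings checked.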

P388 = test: Cytotoxicity against mouse P388 cells assessed as reduction in cell viability at 0.78 to 100 uM after 4 days by MTT assay; assay type: functional, cell-based
Summary of the method: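 P388 cells kept in RPMI 1640 with 10% FBS and penicillin/streptomycin, 37 °C, 5% CO2. Compounds added from DMSO or methanol solutions to 1 × 10^5 cells/mL suspension at final 100 to 0.78 μM (twofold series); 4 days exposure. MTT (1 mg/mL) added 4 h, pellet dissolved in DMSO, absorbance read at 570 nm.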

Measured: Activity

CC1=C\C=C\[C@H]2[C@H](O)[C@@H](C)CN2C(=O)CC(=O)/C=C/C(C)=C/C=C/[C@@H](O)[C@H](O)[C@H](O)C(=O)/C=C\C=C\1
inactive: all assays above

CC1=C\[C@H]2[C@@H]3[C@@H](O)[C@H](O)[C@H](O)C(=O)[C@@H]3C=C[C@@H]2/C(C)=C/C=C/C=C/[C@@H](C)CNC(=O)CC(=O)\C=C\1
inactive: all assays above

CC1=C\C=C\[C@H]2[C@H](O)[C@@H](C)CN2C(=O)CC(=O)/C=C/C(C)=C/C=C/C[C@H](O)[C@H](O)C(=O)/C=C\C=C\1
inactive: all assays above
